System: MS2 coat protein
Experiment: apparent Kd, MS2 coat protein; higher = weaker binding; RNA-MaP array; FMN 200 µM where present
Procedure, shortened: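 Stalled E. coli RNA polymerase transcribed each design on Illumina sequencing-chip clusters. The clusters were titrated with SNAP-549-labelled MS2 coat protein, starting at 0.7 or 1.5 nM and doubling up to 3 µM, first without ligand and then with constant ligand, in 100 mM Tris-HCl pH 7.5, 80 mM KCl, 4 mM MgCl2, BSA, DTT, yeast tRNA and Tween-20. Green signal was normalised to red-channel RNA signal and to the control-cluster median Fmax. The apparent Kd is the median of filtered binding-curve fits made for each cluster.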

[1] = designed as: OFF switch for flavin mononucleotide, no ligand
[2] = ligand present: flavin mononucleotide, designed as: OFF switch for flavin mononucleotide
[3] = designed as: ON switch for flavin mononucleotide, no ligand
[4] = ligand present: flavin mononucleotide, designed as: ON switch for flavin mononucleotide

Sequence | apparent Kd [1] [nM] | apparent Kd [2] [nM] | apparent Kd [3] [nM] | apparent Kd [4] [nM]
ACCAAUGCAGGAUAUACAUGAGGAUCACCCAUGUAUAACCUACAUAGAUGAUCAUCAUGUAGAAGGGCAUUGGA | 12.5 | 10.1 | – | –
CGCUACUACCAGAAGGACAUGAGGAUCACCCAUGUAGGAUAUGGGUUACAAGUACCAGUGUAGAGAAACUACGCUACAGUAGCG | – | – | 29.8 | 8.3
AAAGUGUUAGGAUAUGUGAAGGCGUCUGAUAGACGAGGCCUGCAGAAGGGACAUGAGGAUCACCCAUGUAAAAA | 56.8 | 26 | – | –
UUUGCAUUCCGAGGAUAUUCAUAUAAUAACUACACAUGAGGAUCACCCAUGUGGCGAUAGCCUAGGGAGAAGGCGGUUUGCUUU | – | – | 22.8 | 21.3
UCAUUAUAGAUCCAUUUUAACUACAUGAGGAUCACCCAUGUGCAGGAUAUCGAUUGUUUUACUUUCGAGAAGGGCAAAUACAGA | 78 | 202 | – | –
UAGUCGGUAGAUAAUAAUGAUUACAUGAGGAUCACCCAUGUAUAGGAUAUCGUCAGGAAUACUGACGAGAAGGAUACAUCCGAC | 18 | 26.5 | – | –
AACUCACAUGAGGAUCACCCAUGUGAGGAUAUAUUAAUAUGUAUGUUAUUAUGUAUUGAUAGAAGGCGCGUGAU | 46.3 | 49.1 | – | –
GUCAGGUCGUGAGGAUAUACAACACUGCUUCGGCAGUGUAUUAAGAUCACAUGAGGAUCACCCAUGUAGAAGGCACGAGCUGAU | 14.1 | 210 | – | –
GUCGGAAACGACAAAAGUAGCAUAGGAGAAGGUUCAUUAAACAUGAGGAUCACCCAUGUAAUUGGGAAGGAUAUCCUAUGCUAC | – | – | 16.2 | 9.16
CAGCACGGAAACAAAGUCUUCGGACAUGAGGAUCACCCAUGUGAGGAUAUGCCUACUAAAAGUAGGCAGAAGGCACGCGUGCUG | 17.1 | 62.6 | – | –
GCGUUACAUGAGGAUCACCCAUGUGAGGAUAUGGUUCGGUACUGUCCUGUCGCGUACUCCAGAAGGCACGGGUG | 200 | 115 | – | –
AGCUAGUCAGGAUAUACGAACAUGUCGAAAGACGUGAGGGAACAUGAGGAUCACCCAUGUAGAAGGGACUAGCA | 30.6 | 36.2 | – | –
GCAUGUGUGUAAGGAUAUGCAUCACUGAGAAAUUUAGUGAGGAAGAUCACAUGAGGAUCACCCAUGUAGAAGGUACACACGUGG | 9.3 | 54.5 | – | –
GAUCAACAUGAGGAUCACCCAUGUCAGGAUAUGAUACUAUGUACUUCGGUACAUAGUAUCAGAAGGGACAGAUC | 122 | 296 | – | –
GGAGGACAUGAGGAUCACCCAUGUGGAUGGGCGCUAGGAUAUGCGAGAGGGAAGAGUGGAGCAGAAGGAGUGGGUU | – | – | 50.8 | 47.3
CGAUCGUUGCAGAAGGUUAUUUUUUUAACAAUUCUCUUAACAUGAGGAUCACCCAUGUUUUUGAUGAAGGAUAUGCAAGGGUCG | 5.76 | 5.5 | – | –
CGCUGGUGACAGCAUCCAUCAAAACAUGAGGAUCACCCAUGUAGAAGGCUGUACGGUUACCGUACAGAGGAUAUACAAUGAUGC | 15.1 | 28.4 | – | –
AAUUAUUGAUGAGGAUAUUGUGGUGAAACACCACAAGAAGGCAUUAUACACAUGAGGAUCACCCAUGUGAGCCUGAUGCAUAUA | 17.3 | 28.9 | – | –
GUCUCGAUGUAAGGAUAUGCAGUGGAUAACACUGCAGAAGGUACAUGAGGAUCACCCAUGUAUAUGAAAGAUAAUAAACGAGAC | 14.4 | 19.8 | – | –
CUGAAUAGAGGAUAUUGUACUGCUGACAUGAGGAUCACCCAUGUAUGUUAACUCGGCCGUCGAGAAGGCUAACAUA | 42.8 | 26.7 | – | –
UGUUGUAUUACAGGAUAUCUAUUAGUUUUAGUUAGAGAAGGGUAUUCACAUGAGGAUCACCCAUGUAUAUACGAGGAAGUUGUG | – | – | 44.1 | 49.1
CCAGAGAUAUGAGGAUAUCGAGUGGAAUACACUCGAGAAGGCAUGUGAAUACAUGAGGAUCACCCAUGUGAUCAAUACUCUGGA | – | – | 171 | 32.6
CAGUACUGAGGAUAUACAUGAGGAUCACCCAUGUGCUCUAGCUAGGAUACUAGCAUUAGUAGAAGGCAGUACUG | 15 | 136 | – | –
AUUAGGUAAGGAUAUACAUGAGGAUCACCCAUGUAGGUUAACGCAACCGGGUCCGGCUGUAGAAGGUGCAACGU | 32.5 | 32.6 | – | –
UCUGAUAUUCCCGUGCCUCCAACACAGGAUAUCCGUCACAACAUGAGGAUCACCCAUGUCCGGGAGGAGAAGGGUGUGGAGAGU | – | – | 91.3 | 21.5
GCAGCUAUUAUUAUACAUGAGGAUCACCCAUGUUACAUGUGUAAGGAUAUUGAAGUUUUUAUAAUCAAGAAGGUACUAUGCUGC | – | – | 14.4 | 9.33
AGAUUUGUACAUGAGGAUCACCCAUGUUAAUAGGUGUUUGUCAGAAGGCAUUAAGAGAGAAUUAAUGAGGAUAUGAAGUUUCAU | – | – | 59.2 | 36.2

Source: the EternaBench riboswitch data
